Article PMC2821697 (Bioorganic & medicinal chemistry, 2009)

Assays:
[1] = system: MDA-MB-231 (estrogen receptor negative breast cancer); assay: Cell growth inhibition assay; assay type: cell-based; conditions: Homo sapiens, MDA-MB-231, 72 h, read-out: ED50 against MDA-MB-231
Method in brief: (§1)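 Trypsinized cells were seeded in 96-well plates, then exposed 72 h to test compound from DMSO-diluted stock. Cells were TCA-fixed, stained with 0.4% SRB for 10 min, and dye solubilized in trizma base; A515. ED50 is the concentration halving net protein increase, mean ± SEM of ≥2 independent determinations.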

A549 (human lung cancer) = assay: Cell growth inhibition assay; assay type: cell-based; conditions: A549, 72 h, read-out: ED50 against A549
Method in brief: as §1

DU145 (prostate cancer) = assay: Cell growth inhibition assay; assay type: cell-based; conditions: Homo sapiens, DU-145, 72 h, read-out: ED50 against DU145
[2] = system: KB (nasopharyngeal carcinoma); assay: Cell growth inhibition assay; assay type: cell-based; conditions: Homo sapiens, 72 h, read-out: ED50 against KB
Method in brief: as §1

[3] = system: SK-BR-3 (HER2 over-expressing breast cancer); assay: Cell growth inhibition assay; assay type: cell-based, human; conditions: for ED50 against SK-BR-3: mean ED50+SEM, 2 or more independent tests, SRB, 72 h; for cancer cell line selectivity: fold more potent against SK-BR-3 compared with other cancer cell lines tested: SK-BR-3 versus six additional tested cancer cell lines
Method in brief: as §1

[4] = system: SK-BR-3 breast cancer cell line; assay: MTT assay, SK-BR-3; assay type: cell-based, human; conditions: 72 h, single experiment
[5] = system: 184A1 normal breast cell line; assay: MTT assay, 184A1 normal breast cell line; assay type: cell-based; conditions: 72 h, single experiment
Method in brief: (§2)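 184A1 and MCF10A were from ATCC. Cells were seeded at 5000/well in the recommended growth medium and incubated overnight. Test compound dissolved in DMSO was then added, followed by 72 h at 37 °C, 5% CO2. MTT reagent was added for 2 h, and formazan was read at OD 570. Data are mean and standard deviation of replicates from a single experiment.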

[6] = system: MCF10A normal breast cell line; assay: MTT assay, MCF10A normal breast cell line; assay type: cell-based; conditions: 72 h, single experiment
Method in brief: as §2

Work on `Cc1cccc2c1ccc1c3occ(C)c3c(=O)oc21` [Compound 1, Neo-tanshinlactone] yielded an IC50 [1] of 37.9 ± 1.4 µM, an IC50 (A549 (human lung cancer)) of 54.2 ± 3.4 µM and an IC50 (DU145 (prostate cancer)) of 58.3 ± 2 µM. It also gave an IC50 [2] greater than 37.9 µM.
For `Cc1cccc(-c2cc3occ(C)c3c(=O)o2)c1` [Compound 10, 3-Methyl-6-m-tolyl-4H-furo[3,2-c]pyran-4-one], the “ED50 against SK-BR-3” value [3] was 1.50 ± 0.04 µM.
With `COc1cccc(-c2cc3occ(C)c3c(=O)o2)c1` [Compound 11, 6-(3-Methoxyphenyl)-3-methyl-4H-furo[3,2-c]pyran-4-one] the IC50 [2] was greater than 78.1 µM.
For `CCOc1cccc(-c2cc3occ(C)c3c(=O)o2)c1` [Compound 12, 6-(3-Ethoxyphenyl)-3-methyl-4H-furo[3,2-c]pyran-4-one], the “ED50 against SK-BR-3” value [3] was 0.67 ± 0.03 µM.
`COc1cc(OC)cc(-c2cc3occ(C)c3c(=O)o2)c1` [Compound 25, 6-(3,5-Dimethoxyphenyl)-3-methyl-4H-furo[3,2-c]pyran-4-one] was tested, and the “potency against SK-BR-3 relative to 1” value ([3]; ED50 compared with neo-tanshinlactone (1)) was “approximately threefold”, the “cancer cell line selectivity: fold more potent against SK-BR-3 compared with other cancer cell lines tested” value [3] was 100- to 250 fold and the “ED50 against SK-BR-3” value [3] was 0.28 ± 0.01 µM. The IC50 [2] was greater than 69.9 µM, the “interpolated ED50 against SK-BR-3” value [4] was 1.0 µM and the “interpolated ED50 against 184A1” value [5] was 16.8 µM. The “interpolated ED50 against MCF10A” value [6] was greater than 35.0 µM.
With `COc1cc(-c2cc3occ(C)c3c(=O)o2)cc(OC)c1OC` [Compound 27, 3-Methyl-6-(3,4,5-trimethoxyphenyl)-4H-furo[3,2-c]pyran-4-one] the “cancer cell line selectivity: fold more potent against SK-BR-3 compared with other cancer cell lines tested” value [3] was 100- to 250 fold, the “ED50 against SK-BR-3” value [3] was 0.44 ± 0.01 µM and the IC50 [2] was greater than 63.3 µM.
